# S1P3 antagonist: S1P3 receptor antagonists, primary screen, cell-based | Sphingosine 1-phosphate receptor 3 (Homo sapiens), Q99500 | CHO S1P3 NFAT-BLA reporter, FRET fluorescence, antagonist mode | inhibition, % at 4.98 µM | 0.27% of 170,000 active | AID 485, 2006;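 active means inhibition above the plate cutoff, the mean inhibition of test wells on that plate plus 3 SD, cut at about 28% in these data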;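 further: cells challenged with S1P at its EC80 of 0.8 µM; blue over green emission ratio from cleaved BLA substrate after 4 h stimulation; 0% = S1P-stimulated wells and 100% = unstimulated DMSO-only wells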
# Target sequence (Q99500 whole entry, looked up): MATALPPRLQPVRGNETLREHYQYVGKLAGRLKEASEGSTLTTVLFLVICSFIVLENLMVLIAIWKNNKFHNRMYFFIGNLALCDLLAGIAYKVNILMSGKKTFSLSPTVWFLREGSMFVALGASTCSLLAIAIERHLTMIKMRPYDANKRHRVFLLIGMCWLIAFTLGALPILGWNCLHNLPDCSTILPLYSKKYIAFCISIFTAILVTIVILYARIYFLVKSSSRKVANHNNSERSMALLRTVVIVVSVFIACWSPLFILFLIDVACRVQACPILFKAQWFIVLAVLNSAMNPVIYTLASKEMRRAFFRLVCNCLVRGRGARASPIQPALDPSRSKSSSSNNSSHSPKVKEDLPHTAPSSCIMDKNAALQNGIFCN
# Mdm2 ligase inh: MDM2-luciferase reporter signal enhancers, primary screen, MDM2 E3 ligase inhibitor project, cell-based, luminescence, 1536-well; E3 ubiquitin-protein ligase Mdm2 (Homo sapiens), Q00987; cell-based MDM2 ubiquitination luciferase reporter, 2 h; 0 = plate control, 100 = twice control, blank-subtracted; signal enhancement, % at 5 µM; 0.11% of 210,000 active;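 active means signal enhancement of 30% or more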;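 further: luminescence tracks abundance of the self-degrading MDM2-luciferase fusion protein; higher signal means inhibition of MDM2 E3 ligase activity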
#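 Material: stable MDM2–luciferase fusion reporter cells / Quantity: 2000 cells/well / Dosing: single 5 µM compound dose, 0.2% final DMSO / Buffer or medium: DMEM / Schedule: 4 h cell settling then 2 h compound exposure, 37 °C / Detection: luminescence with SteadyLite reagent, 15 min at room temperature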
# Lmaj promast: Leishmania major promastigote growth inhibition, primary screen; Leishmania major promastigotes, resazurin fluorescence viability; inhibition, % at 10 µM; 9% of 200,000 active; AID 1063, 2008; in the data active means inhibition above about 50%;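 further: promastigotes grown with compound for 44 hours at 28 °C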
# S1P4 antag: S1P4 receptor antagonists, primary screen, cell-based; Sphingosine 1-phosphate receptor 4 (Homo sapiens), O95977; inhibition, % at 4.98 µM; S1P4-expressing cells, antagonist mode, reporter read-out; 0.26% of 220,000 active; AID 1510, 2009; in the data active means inhibition above about 29%;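 further: 0% = wells stimulated with agonist and 100% = vehicle wells without agonist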
# S1P4 ag: S1P4 receptor agonists, primary screen, cell-based; AID 1509, 2009; activation, % at 4.98 µM; 0.35% of 220,000 active; S1P4-expressing cell line, agonist reporter assay; Sphingosine 1-phosphate receptor 4 (Homo sapiens), O95977; in the data active means activation above about 11%;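 further: 0% = DMSO vehicle and 100% = reference agonist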
# Active calls of the source: *; · = no result shown. The sample as a whole holds a higher share of hits than the screen did.
SMILES,S1P3 antagonist,Mdm2 ligase inh,Lmaj promast,S1P4 antag,S1P4 ag
COC(=O)c1nc(N)sc1-c1ccc(Cl)c(Cl)c1,-11,·,·,-20,1
Brc1ccc(-c2nnc3sc(CNCc4ccc5c(c4)OCO5)cn23)cc1,-40,-4,85*,-10,1
Cc1[nH]c(-c2ccc3c(c2)OCO3)nc1C(=O)O,·,-13,-6,-24,2
CCC1CCCCN1c1nc(-c2ccncc2)nc2ccccc12 (stereo unspecified),·,-22,95*,-1,-4
Cc1cc(C)c(NC(=O)C2CCN(c3cnccn3)CC2)c(C)c1,·,-9,19,-8,2
O=C(Nc1nc(-c2ccccn2)cs1)c1ccc(Br)s1,·,45*,100*,-4,0
O=C(Cn1nc(-c2cccc(Cl)c2)ccc1=O)Nc1ccc(C(=O)NC2CC2)cc1,-2,4,-3,7,1
COc1cccc(-c2nc(-c3ccccn3)no2)c1OC,-15,7,0,21,0
COc1ccc(-c2c(C)oc3c(CN4CCOCC4)c(O)ccc3c2=O)cc1,-8,-2,·,-1,1
CCc1nn2c(NCCOC)cc(C)nc2c1-c1ccc(F)cc1,12,-3,5,15,0
Fc1cccc(F)c1CSc1nc2ccccc2[nH]1,·,-14,100*,3,2
COc1ccccc1N1CCN(C(=O)C2CCC(Cn3c(=S)[nH]c4ccccc4c3=O)CC2)CC1 (stereo unspecified),18,-3,64*,1,1
CCOC(=O)C1(CCCc2ccccc2)CCN(Cc2cnn(C)c2)CC1,-1,-14,77*,-4,1
COCc1cc(N2CCCC2)nc(-c2ccccc2)n1,-15,-10,6,27,-1
CC(C)CCNC(=O)C(c1cccnc1)N(Cc1ccccc1)C(=O)Cn1nnc2ccccc21 (stereo unspecified),·,·,30,7,-4
O=[N+]([O-])c1ccc(Nc2nc(NC3CCCCC3)nc(N3CCCC3)n2)cc1,-17,-4,98*,0,-5
CCC(CC)C(=O)Nc1cc([N+](=O)[O-])ccc1F,-34,-2,-1,-9,1
COc1cc(NC(=O)c2ccc(C)cc2)c(OC)cc1NC(=O)CN1CCCCC1,·,2,62*,-7,-2
c1ccc(C2c3[nH]c4ccccc4c3CCN2Cc2cccn2-c2ccccn2)nc1 (stereo unspecified),-5,-8,·,16,-2
c1ccc(-c2nnc(-c3ccccn3)nc2NC2CCCCC2)cc1,·,-14,100*,6,1
Cc1c(-n2c(SCC(N)=O)nc3ccccc3c2=O)c(=O)n(-c2ccccc2)n1C,5,-13,-3,-17,2
COc1ccc(OCC(=O)N/N=C2/C=C(C)CC2)cc1,-5,0,0,-15,-1
CC(COc1ccccc1)N1CCC(CO)(CCc2ccccc2)CC1 (stereo unspecified),-2,-5,97*,-1,2
CC(C)C(=O)Nc1cc(C(F)(F)F)ccc1-n1ccnc1,-22,-7,0,3,1
Cc1ccc2cc(C3C(C#N)=C(N)Oc4c3ccc3cccnc43)c(=O)[nH]c2c1 (stereo unspecified),·,-2,91*,-6,0
SMILES,S1P3 antagonist,Mdm2 ligase inh,Lmaj promast,S1P4 antag,S1P4 ag
COc1cccc(C(=O)Oc2ccccc2/C=C\C(=O)c2cc3ccccc3o2)c1,-10,-9,100*,19,3
COc1ccc(Cn2c(-c3ccc(C)cc3)nc3c(c(=O)c4ccccc4n3C)c2=O)cc1,-8,-6,88*,-21,-3
C[N+]1(C2CCC3CCCC2C3O)CCCCC1 (stereo unspecified),-9,-5,-1,-11,-1
Cc1cccc(CSc2nnc(-c3cccs3)n2Cc2ccco2)c1,·,5,90*,-1,0
Cc1c(Br)c([N+](=O)[O-])nn1C(C)C(=O)Nc1c(C)n(C)n(-c2ccccc2)c1=O (stereo unspecified),·,-14,-2,-5,-1
O=C(c1ccc(Cl)c(S(=O)(=O)Nc2ccccc2C(=O)N2CCc3ccccc3C2)c1)N1CCc2ccccc2C1,-3,-17,78*,-20,1
c1ccc2c(c1)[nH]c1c(N3CCN(C4CCCCC4)CC3)ncnc12,·,-18,78*,-7,0
Cc1ccc(OCCOCCOc2cccc3cccnc23)c(Br)c1,-5,1,-1,4,1
CCOC(=O)Cc1csc(NC(=O)NC2(C(F)(F)F)Oc3ccc(Cl)cc3O2)n1 (stereo unspecified),·,-7,53*,13,-2
OC(CON=C1c2ccccc2-c2ccccc21)CN1CCNCC1 (stereo unspecified),5,0,92*,-21,1
[O-]/C(=C(\C(=S)Nc1ccc(SC(F)F)cc1)[n+]1ccccc1)c1ccc(Cl)cc1Cl,4,-31,84*,-14,2
CCOC(=O)C1=C(Nc2ccccc2)CC(C)(O)C(C(=O)OCC)C1c1ccc(Br)cc1 (stereo unspecified),-2,-7,92*,-1,-2
Cc1ccc(C(=O)N/C(=C\c2ccc(Cl)cc2)C(=O)NCCCN2CCOCC2)cc1,0,-51,2,-2,0
COc1ccc2cc(CN(Cc3ccco3)C(c3nnnn3C3CCCCC3)C(C)C)c(=O)[nH]c2c1 (stereo unspecified),-1,-4,98*,-2,-2
CSc1ncccc1C(=O)NC(C)C1CC2CCC1C2 (stereo unspecified),-8,7,0,-2,1
Cc1cccc(NC(=S)N2CCN(c3ccc(F)cc3)CC2)c1,-7,-2,16,2,-3
Cc1cccc(NC(=O)c2nc[nH]c2C(=O)NCC(=O)OC(C)(C)C)c1,·,0,·,·,·
O=C(Nc1cccnc1)c1ccc(NS(=O)(=O)c2cc([N+](=O)[O-])ccc2Cl)cc1,-8,-7,·,-4,0
COc1ccc(CCNC(=O)CC2SC(=NCCc3ccccc3)NC2=O)cc1 (stereo unspecified),-13,-16,-1,-17,0
CCn1c2c(c(=N)c3ccccc31)CCC2,-8,-14,·,-9,3
CCCCn1c(C)cc(C)c(S(=O)(=O)c2ccccc2C)c1=O,·,-10,97*,-3,2
CCOC(=O)c1c(NC(=O)CSc2nnc3c(n2)[nH]c2ccccc23)sc2c1CCN(C)C2,·,·,100*,-13,0
Fc1ccccc1CSc1nnc(-c2cnccn2)n1Cc1ccco1,-2,-3,14,-15,-3
CCCC[n+]1ccn(C2=C([O-])c3ccccc3C(=O)/C2=N\S(=O)(=O)c2ccc(Br)cc2)c1,-21,-1,35,0,2
Cc1ccc(CNC(=O)CSc2nc3ccsc3c(=O)n2Cc2ccc(C(=O)O)cc2)cc1,-1,0,7,-13,-1
